According to ChEMBL document CHEMBL3407383, “Design, synthesis and biological profile of new inhibitors of multidrug resistance associated proteins carrying a polycyclic scaffold” (Eur J Med Chem, 2015):
Active and inactive are the calls of the source. The calls are words filed in the database; no cut-off is given here.

system: HL60R; assay: Potentiation of doxorubicin-induced cell cycle arrest in human HL60R cells assessed as exit from mitosis at 10 uM after 48 hrs by propidium iodide staining-based flow cytometry; type: functional; settings: not given
In short: (§1)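 HL60R cells treated with compound plus 10 µM DXR for 24 and 48 h. Fixed in 70% ice-cold ethanol at -20 °C overnight, stained with PI 5 µg/mL plus DNase-free RNase A 10 µg/mL in PBS, 30 min at 37 °C in the dark. PI red fluorescence acquired on a linear scale at 600 nm by flow cytometry.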

Compound	Activity
O=C1[C@@H]2[C@H]3c4ccccc4[C@H](c4ccccc43)[C@@H]2C(=O)N1CC#CCN1CCN(c2ccccc2)CC1	inactive
CN1CCN(CC#CCN2C(=O)[C@@H]3[C@H]4c5ccccc5[C@H](c5ccccc54)[C@@H]3C2=O)CC1	inactive

molecular target: T1, ATP-dependent translocase ABCB1 (Homo sapiens, UniProt P08183); assay: Reversal of human MDR1-mediated drug efflux in mouse L5178 cells using rhodamine 123 as substrate assessed as fluorescence activity ratio at 4 uM incubated for 10 mins prior to substrate addition measured after 20 mins by FACScan flow cytometry relative to control; type: cell-based; settings: l5178, 20 min
T1 sequence (P08183 whole entry): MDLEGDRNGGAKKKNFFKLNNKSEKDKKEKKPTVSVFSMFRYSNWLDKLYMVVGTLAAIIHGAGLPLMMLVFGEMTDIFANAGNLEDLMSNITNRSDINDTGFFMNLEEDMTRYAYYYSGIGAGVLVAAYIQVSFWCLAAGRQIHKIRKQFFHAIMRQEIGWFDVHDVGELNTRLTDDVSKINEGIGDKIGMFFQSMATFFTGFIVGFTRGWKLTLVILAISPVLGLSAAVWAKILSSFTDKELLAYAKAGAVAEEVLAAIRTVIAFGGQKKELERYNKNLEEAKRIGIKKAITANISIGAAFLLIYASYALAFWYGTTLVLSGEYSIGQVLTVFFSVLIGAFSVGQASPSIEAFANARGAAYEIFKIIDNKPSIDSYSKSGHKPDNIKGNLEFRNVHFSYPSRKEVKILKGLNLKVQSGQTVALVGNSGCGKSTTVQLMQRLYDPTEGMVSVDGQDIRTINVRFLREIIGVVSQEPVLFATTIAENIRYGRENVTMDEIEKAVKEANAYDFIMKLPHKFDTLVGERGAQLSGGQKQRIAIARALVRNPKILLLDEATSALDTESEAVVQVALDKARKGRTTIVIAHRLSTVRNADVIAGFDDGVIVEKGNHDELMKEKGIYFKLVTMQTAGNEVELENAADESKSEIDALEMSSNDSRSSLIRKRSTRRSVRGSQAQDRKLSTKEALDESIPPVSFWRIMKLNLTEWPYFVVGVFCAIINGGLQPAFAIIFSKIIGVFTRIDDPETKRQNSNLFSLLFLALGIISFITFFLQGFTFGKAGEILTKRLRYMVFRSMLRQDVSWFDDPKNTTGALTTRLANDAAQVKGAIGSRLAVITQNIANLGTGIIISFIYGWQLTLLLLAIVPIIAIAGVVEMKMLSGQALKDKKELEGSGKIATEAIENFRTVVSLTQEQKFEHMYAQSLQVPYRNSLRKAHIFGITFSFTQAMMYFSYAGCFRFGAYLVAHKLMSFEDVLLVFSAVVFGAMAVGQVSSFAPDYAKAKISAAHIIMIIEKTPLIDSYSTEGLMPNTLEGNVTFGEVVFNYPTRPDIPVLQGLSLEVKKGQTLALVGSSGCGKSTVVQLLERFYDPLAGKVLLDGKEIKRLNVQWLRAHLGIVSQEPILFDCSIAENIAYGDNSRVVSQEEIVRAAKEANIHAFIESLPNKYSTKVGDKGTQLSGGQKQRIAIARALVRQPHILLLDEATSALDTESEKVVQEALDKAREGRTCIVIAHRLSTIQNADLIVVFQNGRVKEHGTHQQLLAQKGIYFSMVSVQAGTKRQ

Ratio	Compound
7.56	O=C1[C@@H]2[C@H]3c4ccccc4[C@H](c4ccccc43)[C@@H]2C(=O)N1CC#CCN1CCN(c2ccccc2)CC1
9.59	CN1CCN(CC#CCN2C(=O)[C@@H]3[C@H]4c5ccccc5[C@H](c5ccccc54)[C@@H]3C2=O)CC1

molecular target: T2, Multidrug resistance protein 1/Multidrug resistance associated protein 1 (Homo sapiens, UniProt P33527+P08183); assay: Inhibition of MDR1/MRP1 overexpressed in doxorubicin-resistant human HL60R cells assessed as DXR accumulation at 0.4 uM incubated for 2 hrs prior to DXR challenge measured after 2 hrs by fluorescence assay relative to control; type: cell-based; settings: not given
In short: (§2)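 HL60 and HL60R cells (2.5 × 10^5 cells/mL) preincubated 2 h with compound, then 2 h with 10 µM DXR. Washed twice in cold PBS, resuspended at 1 × 10^6 cells/mL. Anthracycline fluorescence read immediately by flow cytometry (excitation 488 nm, emission 600 nm, log scale). Mean ± SD, ≥3 independent experiments; one-way ANOVA versus HL60R.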

inhibition (INH)	Compound
Not Active	O=C1[C@@H]2[C@H]3c4ccccc4[C@H](c4ccccc43)[C@@H]2C(=O)N1CC#CCN1CCN(c2ccccc2)CC1
Not Active	CN1CCN(CC#CCN2C(=O)[C@@H]3[C@H]4c5ccccc5[C@H](c5ccccc54)[C@@H]3C2=O)CC1

system: not listed separately; assay: Cytotoxicity against human HL60 cells assessed as effect on cell cycle at 10 uM; type: cell-based; settings: hl-60, 10 µM

Compound	Activity
O=C1[C@@H]2[C@H]3c4ccccc4[C@H](c4ccccc43)[C@@H]2C(=O)N1CC#CCN1CCN(c2ccccc2)CC1	Non-toxic
CN1CCN(CC#CCN2C(=O)[C@@H]3[C@H]4c5ccccc5[C@H](c5ccccc54)[C@@H]3C2=O)CC1	Non-toxic

system: HL60R; assay: Potentiation of doxorubicin-induced cytotoxicity in human HL60R cells assessed as restart of cell growth at 10 uM incubated for 2 hrs prior to doxorubicin challenge measured after 24 hrs by trypan blue staining-based haemocytometry relative to control; type: functional; settings: not given
In short: (§3)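 HL60R cells seeded at 1.5 × 10^5 cells/mL; after 24 h, exposed to compound (10 µM) for 2 h, then 10 µM DXR added. Viable cells counted by Trypan Blue exclusion in a Bürker haemocytometer at 24 and 48 h. Mean ± SD, at least three independent experiments.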

Compound	Activity
O=C1[C@@H]2[C@H]3c4ccccc4[C@H](c4ccccc43)[C@@H]2C(=O)N1CC#CCN1CCN(c2ccccc2)CC1	inactive
CN1CCN(CC#CCN2C(=O)[C@@H]3[C@H]4c5ccccc5[C@H](c5ccccc54)[C@@H]3C2=O)CC1	inactive

molecular target: T1, ATP-dependent translocase ABCB1; assay: Reversal of human MDR1-mediated drug efflux in mouse L5178 cells using rhodamine 123 as substrate assessed as fluorescence activity ratio at 40 uM incubated for 10 mins prior to substrate addition measured after 20 mins by FACScan flow cytometry relative to control; type: cell-based; settings: l5178, 20 min

Ratio	Compound
11.52	O=C1[C@@H]2[C@H]3c4ccccc4[C@H](c4ccccc43)[C@@H]2C(=O)N1CC#CCN1CCN(c2ccccc2)CC1
64.74	CN1CCN(CC#CCN2C(=O)[C@@H]3[C@H]4c5ccccc5[C@H](c5ccccc54)[C@@H]3C2=O)CC1

system: HL60R; assay: Potentiation of doxorubicin-induced cell cycle arrest in human HL60R cells assessed as accumulation at G2/M phase at 10 uM after 24 hrs by propidium iodide staining-based flow cytometry; type: functional; settings: not given; in short: as §1

Compound	Activity
O=C1[C@@H]2[C@H]3c4ccccc4[C@H](c4ccccc43)[C@@H]2C(=O)N1CC#CCN1CCN(c2ccccc2)CC1	Active
CN1CCN(CC#CCN2C(=O)[C@@H]3[C@H]4c5ccccc5[C@H](c5ccccc54)[C@@H]3C2=O)CC1	Active

molecular target: T2, Multidrug resistance protein 1/Multidrug resistance associated protein 1; assay: Inhibition of MDR1/MRP1 overexpressed in doxorubicin-resistant human HL60R cells assessed as DXR accumulation at 10 uM incubated for 2 hrs prior to DXR challenge measured after 2 hrs by fluorescence assay relative to control; type: cell-based; settings: not given; in short: as §2

inhibition (INH)	Compound
Not Active	O=C1[C@@H]2[C@H]3c4ccccc4[C@H](c4ccccc43)[C@@H]2C(=O)N1CC#CCN1CCN(c2ccccc2)CC1
Not Active	CN1CCN(CC#CCN2C(=O)[C@@H]3[C@H]4c5ccccc5[C@H](c5ccccc54)[C@@H]3C2=O)CC1

system: not listed separately; assay: Cytotoxicity against human HL60R cells assessed as cell viability at 10 uM by MTT assay; type: cell-based; settings: not given

Compound	Activity
O=C1[C@@H]2[C@H]3c4ccccc4[C@H](c4ccccc43)[C@@H]2C(=O)N1CC#CCN1CCN(c2ccccc2)CC1	Non-toxic
CN1CCN(CC#CCN2C(=O)[C@@H]3[C@H]4c5ccccc5[C@H](c5ccccc54)[C@@H]3C2=O)CC1	Non-toxic

system: not listed separately; assay: Cytotoxicity against human HL60 cells assessed as cell viability at 10 uM by MTT assay; type: cell-based; settings: hl-60, 10 µM

Compound	Activity
O=C1[C@@H]2[C@H]3c4ccccc4[C@H](c4ccccc43)[C@@H]2C(=O)N1CC#CCN1CCN(c2ccccc2)CC1	Non-toxic
CN1CCN(CC#CCN2C(=O)[C@@H]3[C@H]4c5ccccc5[C@H](c5ccccc54)[C@@H]3C2=O)CC1	Non-toxic

molecular target: T2, Multidrug resistance protein 1/Multidrug resistance associated protein 1; assay: Activity at human MDR1/MRP1 overexpressed in doxorubicin-resistant human HL60R cells assessed as ATP consumption at 10 uM after 2 hrs by luminescence assay (reference value: 6350 +/- 303 RLU); type: cell-based; settings: not given
In short: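 HL60R cells at 2.5 × 10^5 cells/mL exposed to 10 µM compound (DMSO solution) for 2 h at 37 °C, 5% CO2; washed twice in cold PBS, resuspended at 1 × 10^6 cells/mL. 1 × 10^5 cells lysed in swab by 20 s agitation; ATP read by luciferase/d-luciferin bioluminescence on a luminometer.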

RLU	Compound
3650	O=C1[C@@H]2[C@H]3c4ccccc4[C@H](c4ccccc43)[C@@H]2C(=O)N1CC#CCN1CCN(c2ccccc2)CC1
3429	CN1CCN(CC#CCN2C(=O)[C@@H]3[C@H]4c5ccccc5[C@H](c5ccccc54)[C@@H]3C2=O)CC1

system: HL60R; assay: Potentiation of doxorubicin-induced cytotoxicity in human HL60R cells assessed as impairment of cell growth at 10 uM incubated for 2 hrs prior to doxorubicin challenge measured up to 24 hrs by trypan blue staining-based haemocytometry; type: functional; settings: not given; in short: as §3

Compound	Activity
O=C1[C@@H]2[C@H]3c4ccccc4[C@H](c4ccccc43)[C@@H]2C(=O)N1CC#CCN1CCN(c2ccccc2)CC1	Active
CN1CCN(CC#CCN2C(=O)[C@@H]3[C@H]4c5ccccc5[C@H](c5ccccc54)[C@@H]3C2=O)CC1	Active

molecular target: T1, ATP-dependent translocase ABCB1; assay: Reversal of human MDR1-mediated drug efflux in mouse L5178 cells using rhodamine 123 as substrate at 40 uM incubated for 10 mins prior to substrate addition by FACScan flow cytometry relative to verapamil; type: cell-based; settings: l5178, 10 min
In short: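 L5178 MDR1-transfected and parental mouse lymphoma cells at 2 × 10^6/mL in serum-free McCoy's 5A. Preincubated with compound (0.4–40 µM) for 10 min at room temperature, then rhodamine-123 (5.2 µM final) added for 20 min at 37 °C; washed twice, resuspended in PBS, read by flow cytometry. Verapamil as positive control. R = (MDR treated/MDR control)/(parental treated/parental control).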

Ratio	Compound
2	O=C1[C@@H]2[C@H]3c4ccccc4[C@H](c4ccccc43)[C@@H]2C(=O)N1CC#CCN1CCN(c2ccccc2)CC1

system: not listed separately; assay: Cytotoxicity against human HL60R cells assessed as effect on cell cycle at 10 uM; type: cell-based; settings: not given

Compound	Activity
O=C1[C@@H]2[C@H]3c4ccccc4[C@H](c4ccccc43)[C@@H]2C(=O)N1CC#CCN1CCN(c2ccccc2)CC1	Non-toxic
CN1CCN(CC#CCN2C(=O)[C@@H]3[C@H]4c5ccccc5[C@H](c5ccccc54)[C@@H]3C2=O)CC1	Non-toxic

system: not listed separately; assay: Lipophilicity, log P of the compound; type: physicochemical; settings: octanol/water

logP	Compound
2.54	O=C1[C@@H]2[C@H]3c4ccccc4[C@H](c4ccccc43)[C@@H]2C(=O)N1CC#CCN1CCN(c2ccccc2)CC1
2.54	CN1CCN(CC#CCN2C(=O)[C@@H]3[C@H]4c5ccccc5[C@H](c5ccccc54)[C@@H]3C2=O)CC1
